According to publication PMC5154386 (Journal of medicinal chemistry, 2015):
≈ marks a conversion by molar mass, not a printed value.

Tests used:
BEAS-2B cell line = test: Mammalian cell cytotoxicity assay; type: cell-based
[1] = test system: murine red blood cells (mRBCs); test: Hemolytic assay; type: cell-based, mouse; conditions: for hemolysis: at higher concentrations
How it was run: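 Hemolysis was measured on murine red blood cells exposed to the test compounds. Gramicidin, amphotericin B and the parent aminoglycoside were run as comparators.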

A549 cell line = test: Mammalian cell cytotoxicity assay; type: cell-based
[2] = test system: S. aureus NRS385 (USA 300) (VIII); test: Antibacterial MIC determination; type: cell-based; conditions: Staphylococcus aureus, NRS385|USA300
How it was run: (§1)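 MICs in μg/mL against a panel of 11 Gram-positive strains (including MRSA strains and VRE) and six Gram-negative strains. The panel held strains both susceptible and resistant to the parent aminoglycoside, each coded by a roman numeral. Each determination was run at least in duplicate.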

S. aureus ATCC 29213 (V) = test: Antibacterial MIC determination; type: cell-based; conditions: Staphylococcus aureus, ATCC29213
How it was run: as §1

[3] = test system: various yeast strains and filamentous fungi; test: Antifungal MIC, summary over the fungal strains tested; type: cell-based, Candida and Aspergillus species; conditions: for MIC values, range: range over the fungal strains tested; for MIC of sulfone relative to MIC of corresponding thioether: collection of fungal strains, generally
[4] = test system: C. albicans ATCC 64124 (strain B); test: Time-kill assay; type: cell-based; conditions: for time-kill activity at subinhibitory concentration: 1/2 MIC, 24 h period; for time to complete fungal cell death: at MIC
[5] = test system: Aspergillus nidulans ATCC 38163 (H); test: Antifungal MIC determination; type: cell-based; conditions: Aspergillus nidulans (strain H)
[6] = test system: various yeast strains (C. albicans); test: In vitro combination study with POS, summary over yeast strains; type: cell-based; conditions: for lowering of the MIC value by POS: in combination with POS; for FICI values, range: with POS, all tested fungal strains (except 3d against strain A)
How it was run: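 Posaconazole was tested in combination with the test compound against yeast strains, both azole-resistant and azole-susceptible. FICI = (MIC of A in combination / MIC of A alone) + (MIC of B in combination / MIC of B alone). FICI ≤ 0.5 was scored synergy, 0.5 < FICI < 4 no interaction, and FICI ≥ 4 antagonism.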

[7] = test system: C. albicans ATCC 10231 (strain A); test: Spontaneous frequency of resistance; type: cell-based
[8] = test system: S. aureus NRS383 (USA 200) (VII); test: Antibacterial MIC determination; type: cell-based; conditions: Staphylococcus aureus, NRS383|USA200
How it was run: as §1

MRSA (III) = test: Antibacterial MIC determination; type: cell-based; conditions: Staphylococcus aureus
How it was run: as §1

[9] = test system: AAC(3), AAC(2′), and AAC(6′); test: TLC assessment of modification by AACs alone and together; type: biochemical; conditions: for modification by three AACs used simultaneously (TLC): AAC(3), AAC(2′) and AAC(6′) simultaneously
[10] = cited from earlier work
Pythium insidiosum = conditions: in vitro; cited from earlier work
E. coli MC1061 (XIV) = test: Antibacterial MIC determination; type: cell-based; conditions: Escherichia coli
How it was run: as §1

[11] = test system: tested Gram-positive bacteria; test: Antibacterial MIC, summary over the Gram-positive panel; type: cell-based; conditions: iv
How it was run: as §1

[12] = test system: K. pneumoniae ATCC 27736 (XV); test: Antibacterial MIC determination; type: cell-based; conditions: Klebsiella pneumoniae, ATCC27736
How it was run: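 MIC in μg/mL against a panel of Gram-positive and Gram-negative strains that includes strains susceptible and resistant to the parent aminoglycoside; each determination done at least in duplicate.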

[13] = test system: Gram-negative bacterial strains tested; test: Antibacterial MIC, summary over the Gram-negative panel; type: cell-based
[14] = at 50× MIC, MIC as in combination with POS

CCCCCCCCSC[C@@H]1O[C@@H](O[C@@H]2[C@@H](O)[C@H](O[C@@H]3O[C@@H](CN)[C@H](O)[C@@H](O)[C@@H]3N)[C@@H](N)C[C@H]2N)[C@@H](O)[C@H](N)[C@H]1O [Compound 3a]
toxicity (BEAS-2B cell line): little to no toxicity | hemolysis [1]: little to no hemolysis | toxicity (A549 cell line): little to no toxicity

CCCCCCCCCCSC[C@@H]1O[C@@H](O[C@@H]2[C@@H](O)[C@H](O[C@@H]3O[C@@H](CN)[C@H](O)[C@@H](O)[C@@H]3N)[C@@H](N)C[C@H]2N)[C@@H](O)[C@H](N)[C@H]1O [Compound 3b]
toxicity (BEAS-2B cell line): little to no toxicity | MIC [2]: 32 to 64 µg/mL (≈ 50 to 100 µM) | MIC (S. aureus ATCC 29213 (V)): 16 to 32 µg/mL (≈ 25 to 50 µM) | hemolysis [1]: little to no hemolysis | toxicity (A549 cell line): little to no toxicity

CCCCCCCCCCCCSC[C@@H]1O[C@@H](O[C@@H]2[C@@H](O)[C@H](O[C@@H]3O[C@@H](CN)[C@H](O)[C@@H](O)[C@@H]3N)[C@@H](N)C[C@H]2N)[C@@H](O)[C@H](N)[C@H]1O [Compound 3c]
MIC values, range [3]: ≤1.95 to 31.2 µg/mL | time-kill activity at subinhibitory concentration [4]: fungistatic activity | time to complete fungal cell death [4]: 24 h | times better than KANB [5]: 64 times | mRBCs lysed ([1]; 50× MIC, MIC as in combination with POS): 60% | less hemolytic than AmB [1, 14]: ~ 30% | less hemolytic than gramicidin [1, 14]: ~ 20% | lowering of the MIC value by POS [6]: 4–16 fold | FICI values, range [6]: 0.07 to 0.31 | mutants ([7]; 3c (8 μg/mL) and POS (0.25 μg/mL), 96 h incubation): 24 colonies | spontaneous frequency rate of resistance ([7]; combination of 3c and POS): 2.4 × 10^−7

CCCCCCCCCCCCCCSC[C@@H]1O[C@@H](O[C@@H]2[C@@H](O)[C@H](O[C@@H]3O[C@@H](CN)[C@H](O)[C@@H](O)[C@@H]3N)[C@@H](N)C[C@H]2N)[C@@H](O)[C@H](N)[C@H]1O [Compound 3d]
MIC [8]: 8 to 16 µg/mL (≈ 11.5 to 23 µM) | MIC values, range [3]: ≤1.95 to 15.6 µg/mL | MIC (MRSA (III)): 32 to 64 µg/mL (≈ 46 to 92 µM) | time-kill activity at subinhibitory concentration [4]: fungistatic activity | time to complete fungal cell death [4]: 12 h | MIC [2]: 16 to 32 µg/mL (≈ 23 to 46 µM) | modification by three AACs used simultaneously (TLC) [9]: only the 3-monoacetylated product was obtained | lowering of the MIC value by POS [6]: 2–8 fold | FICI values, range [6]: 0.07 to 0.31

CCCCCCCCCCCCCCCCSC[C@@H]1O[C@@H](O[C@@H]2[C@@H](O)[C@H](O[C@@H]3O[C@@H](CN)[C@H](O)[C@@H](O)[C@@H]3N)[C@@H](N)C[C@H]2N)[C@@H](O)[C@H](N)[C@H]1O [Compound 3e]
MIC values, range [3]: 1.95 to 3.9 µg/mL | times more effective than KANB ([3]; several of the tested yeast strains): 32 times | times better than FLC [5]: 32 times | times better than KANB [5]: 64 times

CCCCCCCCCCCCS(=O)(=O)C[C@@H]1O[C@@H](O[C@@H]2[C@@H](O)[C@H](O[C@@H]3O[C@@H](CN)[C@H](O)[C@@H](O)[C@@H]3N)[C@@H](N)C[C@H]2N)[C@@H](O)[C@H](N)[C@H]1O [Compound 4c]
MIC of sulfone relative to MIC of corresponding thioether [3]: ≤ 2 fold dilution

CCCCCCCCCCCCCCS(=O)(=O)C[C@@H]1O[C@@H](O[C@@H]2[C@@H](O)[C@H](O[C@@H]3O[C@@H](CN)[C@H](O)[C@@H](O)[C@@H]3N)[C@@H](N)C[C@H]2N)[C@@H](O)[C@H](N)[C@H]1O [Compound 4d]
MIC of sulfone relative to MIC of corresponding thioether [3]: ≤ 2 fold dilution

CNC(C)C1CCC(N)C(OC2C(N)CC(N)C(OC3OCC(C)(O)C(NC)C3O)C2O)O1 (stereo not shown) [GEN, gentamicin]
safe serum concentration [10]: 30 to 40 µg/mL | concentration displaying antifungal activity (antifungal MIC) (Pythium insidiosum): 64 µg/mL

NC[C@H]1O[C@H](O[C@H]2[C@H](O)[C@@H](O[C@H]3O[C@H](CO)[C@@H](O)[C@H](N)[C@H]3O)[C@H](N)C[C@@H]2N)[C@H](O)[C@@H](O)[C@@H]1O [KANA, kanamycin A]
MIC (E. coli MC1061 (XIV)): 8 to 16 µg/mL (≈ 16.5 to 33 µM) | MIC [11]: > 128 µg/mL | MIC [12]: 16 to 32 µg/mL (≈ 33 to 66 µM)

NC[C@H]1O[C@H](O[C@H]2[C@H](O)[C@@H](O[C@H]3O[C@H](CO)[C@@H](O)[C@H](N)[C@H]3O)[C@H](N)C[C@@H]2N)[C@H](N)[C@@H](O)[C@@H]1O [KANB, kanamycin B, reference compound]
MIC [13]: ≤ 16 µg/mL | toxicity (BEAS-2B cell line): little to no toxicity | modification by three AACs used simultaneously (TLC) [9]: converted to a diacetylated adduct | modification by a single AAC (TLC) ([9]; individually subjected to AAC(3), AAC(2′), or AAC(6′) overnight): completely converted to its corresponding monoacetylated product | hemolysis [1]: little to no hemolysis | toxicity (A549 cell line): little to no toxicity

NC[C@@H]1O[C@H](O[C@H]2[C@@H](O)[C@H](O[C@@H]3[C@@H](O)[C@H](N)C[C@H](N)[C@H]3O[C@H]3O[C@H](CN)[C@@H](O)[C@H](O)[C@H]3N)O[C@@H]2CO)[C@H](N)[C@@H](O)[C@@H]1O [NEO, neomycin B]
concentration displaying antifungal activity (antifungal MIC) (Pythium insidiosum): 64 µg/mL

NC[C@@H]1O[C@H](O[C@H]2[C@@H](O)[C@H](O[C@@H]3[C@@H](O)[C@H](N)C[C@H](N)[C@H]3O[C@H]3O[C@H](CO)[C@@H](O)[C@H](O)[C@H]3N)O[C@@H]2CO)[C@H](N)[C@@H](O)[C@@H]1O [PAR, paromomycin]
safe serum concentration [10]: 30 to 40 µg/mL | concentration displaying antifungal activity (antifungal MIC) (Pythium insidiosum): 64 µg/mL

CC[C@@H]([C@H](C)O)n1ncn(-c2ccc(N3CCN(c4ccc(OC[C@@H]5CO[C@@](Cn6cncn6)(c6ccc(F)cc6F)C5)cc4)CC3)cc2)c1=O [POS, posaconazole, reference compound]
reduction of the MIC values of POS ([6]; in the presence of 3c): 16–64 fold | reduction of the MIC values of POS ([6]; in the presence of 3d): 16–32 fold

[H]/N=C(/N)N[C@H]1[C@H](O)[C@@H](O)[C@H](O[C@@H]2O[C@@H](C)[C@](O)(C=O)[C@H]2O[C@@H]2O[C@@H](CO)[C@H](O)[C@@H](O)[C@@H]2NC)[C@@H](N/C(N)=N\[H])[C@@H]1O [STR, streptomycin]
safe serum concentration [10]: 30 to 40 µg/mL | concentration displaying antifungal activity (antifungal MIC) (Pythium insidiosum): 64 µg/mL
